Reference: ChEMBL document CHEMBL1142075, “Two-year assessment of entecavir resistance in Lamivudine-refractory hepatitis B virus patients reveals different clinical outcomes depending on the resistance substitutions present” (Antimicrob Agents Chemother, 2007)

Experiments:
Hepatitis B virus [1] = assay: Inhibition of HBV replication with RT M309L substitution from Lamivudine refractory patient transfected into HepG2 cells; type: functional, organism-based
Procedure, shortened: (§1)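 HepG2 cells bulk-transfected with full-length HBV phenotyping plasmids cloned from patient isolates, then seeded into wells with compound titration. DMSO vehicle controls and cloned lab wild-type HBV run in parallel each experiment. At 5 days posttransfection, released virions stripped with Nonidet P-40, captured from medium with anti-HBV core antibody, and extracellular replicated virus quantitated. EC50 = concentration giving 50% inhibition.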

Hepatitis B virus [2] = assay: Inhibition of HBV replication with RT L80I substitution and L180M, M204I background from Lamivudine refractory patient transfected into HepG2 cells; type: functional, organism-based; procedure, shortened: as §1
Hepatitis B virus [3] = assay: Inhibition of HBV replication with RT K168E substitution and M204I background from Lamivudine refractory patient transfected into HepG2 cells; type: functional; procedure, shortened: as §1
Hepatitis B virus [4] = assay: Inhibition of HBV replication with RT Q267Stop substitution and L180M, M204V background from Lamivudine refractory patient transfected into HepG2 cells; type: functional; procedure, shortened: as §1
Hepatitis B virus [5] = assay: Inhibition of HBV replication with RT A181T substitution and V173L, L180M, M204V background from Lamivudine refractory patient transfected into HepG2 cells
Hepatitis B virus [6] = assay: Inhibition of HBV replication with RT A200V substitution and L180M, M204I background from Lamivudine refractory patient transfected into HepG2 cells; type: functional, organism-based; procedure, shortened: as §1
Hepatitis B virus [7] = assay: Inhibition of HBV replication with RT G295S substitution and L80I, M204I background from Lamivudine refractory patient transfected into HepG2 cells; type: functional; procedure, shortened: as §1
Hepatitis B virus [8] = assay: Inhibition of HBV replication with RT S78T substitution from Lamivudine refractory patient transfected into HepG2 cells; type: functional, organism-based; procedure, shortened: as §1
Hepatitis B virus [9] = assay: Inhibition of HBV replication with RT L229W substitution and L180M, M204V background from Lamivudine refractory patient transfected into HepG2 cells; type: functional, organism-based; procedure, shortened: as §1
Hepatitis B virus [10] = assay: Inhibition of HBV replication with RT A200V substitution from Lamivudine refractory patient transfected into HepG2 cells; type: functional, organism-based; procedure, shortened: as §1
Hepatitis B virus [11] = assay: Inhibition of HBV replication with RT L80V substitution and L180M, M204V background from Lamivudine refractory patient transfected into HepG2 cells; type: functional, organism-based; procedure, shortened: as §1
Hepatitis B virus [12] = assay: Inhibition of HBV replication with RT V224A substitution and V173L, L180M, M204V background from Lamivudine refractory patient transfected into HepG2 cells; type: functional; procedure, shortened: as §1
Hepatitis B virus [13] = assay: Inhibition of HBV replication with RT A200V substitution and M204I background from Lamivudine refractory patient transfected into HepG2 cells; type: functional, organism-based; procedure, shortened: as §1
Hepatitis B virus [14] = assay: Inhibition of HBV replication with RT D263G substitution from Lamivudine refractory patient transfected into HepG2 cells; type: functional, organism-based; procedure, shortened: as §1
Hepatitis B virus [15] = assay: Inhibition of HBV replication with RT L228P substitution and M204I background from Lamivudine refractory patient transfected into HepG2 cells; type: functional; procedure, shortened: as §1
Hepatitis B virus [16] = assay: Inhibition of HBV replication with RT C188S substitution and L80I, L180T, M204V background from Lamivudine refractory patient transfected into HepG2 cells; type: functional, organism-based; procedure, shortened: as §1
Hepatitis B virus [17] = assay: Inhibition of HBV replication with RT V27A substitution and L180M, M204V background from Lamivudine refractory patient transfected into HepG2 cells; type: functional; procedure, shortened: as §1
Hepatitis B virus [18] = assay: Inhibition of HBV replication with RT I53F substitution and V173F, L180M, M204V background from Lamivudine refractory patient transfected into HepG2 cells; type: functional, organism-based; procedure, shortened: as §1

C=C1[C@H](CO)[C@@H](O)C[C@@H]1n1cnc2c(=O)[nH]c(N)nc21.O [ENTECAVIR]
EC50 (Hepatitis B virus [1]): 4 nM
EC50 (Hepatitis B virus [2]): 45.3 nM
Inhibition (Hepatitis B virus [3]): <10%
Inhibition (Hepatitis B virus [4]): <10%
EC50 (Hepatitis B virus [5]): 14.2 nM
EC50 (Hepatitis B virus [6]): 10.2 nM
Inhibition (Hepatitis B virus [7]): <10%
EC50 (Hepatitis B virus [8]): 2.4 nM
EC50 (Hepatitis B virus [9]): 32.9 nM
EC50 (Hepatitis B virus [10]): 7.6 nM
EC50 (Hepatitis B virus [11]): 11 nM
Inhibition (Hepatitis B virus [12]): <10%
EC50 (Hepatitis B virus [13]): 33 nM
EC50 (Hepatitis B virus [14]): 5.8 nM
Inhibition (Hepatitis B virus [15]): <10%
EC50 (Hepatitis B virus [16]): 31.2 nM
Inhibition (Hepatitis B virus [17]): <10%
EC50 (Hepatitis B virus [18]): 22.3 nM
